# Assay results as given in ChEMBL document CHEMBL1135390, “Inotropic activity of hydroindene amidinohydrazones” (2002).
# Legend:
# [1] = species: Cavia porcellus; experiment: Inotropic activity on electrically driven isolated Guinea pig left atria, (from basal force).; type: functional
# How it was run: (§1)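 Isolated guinea pig left atrium paced at 1 Hz via bipolar platinum electrodes (1 ms pulses, twice threshold voltage), in oxygenated (95% O2/5% CO2) Tyrode-type solution at 34 °C. Resting tension 1 g, 60 min equilibration. Isometric contraction amplitude measured. Cumulative 10^-7 to 5×10^-4 M at 30 min intervals, 1% DMSO final. Expressed as % of pre-drug control. Mean of at least five experiments.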
# [2] = species: Cavia porcellus; experiment: Inotropic activity on electrically driven isolated Guinea pig atria; type: functional; how it was run: as §1
# [3] = species: Cavia porcellus; experiment: Inotropic activity on cardiac frequency on spontaneously beating guinea pig right atria, (from basal frequency).; type: functional, Heart
# How it was run: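 Isolated guinea pig right atrium, beating spontaneously, in oxygenated (95% O2/5% CO2) Tyrode-type solution at 34 °C. Resting tension 1 g, 60 min equilibration. Rate recorded isometrically via force transducer. Cumulative concentrations 10^-7 to 5×10^-4 M added at 30 min intervals, from DMSO stock (1% DMSO final in bath). Expressed as % of pre-drug control. Mean of at least five experiments.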
# [4] = Cavia porcellus, read-out: Emax
# [5] = Cavia porcellus, Heart, read-out: Emax
Compound,"Emax [1, 4] [%]",concentration at Emax [2] [mM],"Emax [3, 5] [%]",Emax [1] [%],Emax [3] [%]
COC(=O)/C=C/[C@H]1CCC2=C/C(=N/N=C(N)N)CC[C@@]21C,-67,0.3,13.2,,
CC1=C2CC[C@@H](/C=N/N=C(N)N)[C@@]2(C)CC/C1=N\N=C(N)N,129,0.3,33.7,,
C[C@H]1O[C@@H](O[C@H]2[C@@H](O)C[C@H](O[C@H]3[C@@H](O)C[C@H](O[C@H]4CC[C@@]5(C)[C@H](CC[C@@H]6[C@@H]5C[C@@H](O)[C@]5(C)[C@@H](C7=CC(=O)OC7)CC[C@]65O)C4)O[C@@H]3C)O[C@@H]2C)C[C@H](O)[C@@H]1O [DIGOXIN],103,0.001,-28.3,,
C[C@]12CC/C(=N\N=C(N)N)C=C1CC[C@@H]2/C=N/N=C(N)N (stereo in doubt; 30),,0.3,,170,-5.1
C[C@]12CC/C(=N\N=C(N)N)C[C@@]1(O)CC[C@@H]2/C=N/N=C(N)N,-59,0.3,-15,,
C[C@]12CC/C(=N\N=C(N)N)C=C1CC[C@@H]2CN1C(=O)c2ccccc2C1=O,86,0.1,-18,,
C[C@]12CC/C(=N\N=C(N)N)C=C1CC[C@@H]2/C=C/[N+](=O)[O-],128,0.3,-1.7,,
C[C@]12CC/C(=N\N=C(N)N)C=C1CC[C@@H]2CN,46,0.3,-16,,
COC(=O)/C=C\[C@H]1CCC2=C/C(=N/N=C(N)N)CC[C@@]21C,-76,0.3,-54,,
COC(=O)/C=C/[C@H]1CCC2=C(C)/C(=N/N=C(N)N)CC[C@@]21C,-41,0.3,-0.2,,
C[C@]12CC/C(=N\N=C(N)N)C=C1CC[C@@H]2/C=N/N=C(N)N (stereo in doubt; 3),,,,132,-5.4
CC1=C2CC[C@H](/C=N/N=C(N)N)[C@@]2(C)CC/C1=N\N=C(N)N,108,0.3,4.2,,
C[C@]12CC/C(=N\N=C(N)N)C=C1CC[C@@H]2CO,-47,0.3,22,,
C[C@]12CC[C@H]3[C@@H](CC[C@]4(O)C[C@@H](O)CC[C@]34C=O)[C@@]1(O)CC[C@@H]2C1=CC(=O)OC1 [STROPHANTHIDIN],122,0.001,80.4,,
